{"data": "Measurements pooled from the literature", "organism": "Leishmania donovani", "read-out": "parasite growth", "note": "Protocols differ between the studies behind these lines."}
{"SMILES": "CCCCCCCC/C=C\\CCCCCCCCCCCCOP(=O)([O-])OCC[N+](C)(C)C", "technique": "resazurin", "concentration": "50 µM", "time": "72 h", "notes": "promastigote", "measurement": "inhibition", "result": "108%"}
{"SMILES": "COc1ccccc1-c1n[nH]c2nc(NC3CCN(C(=O)Cc4ccc(OCCOCCNC(=O)OC(C)(C)C)cc4)CC3)ncc12", "cell line": "THP-1", "notes": "intracellular, amastigote", "measurement": "EC50", "result": "4.51 µM"}
{"SMILES": "Fc1cccc(Nc2nc(-c3ccccn3)nc3ccccc23)c1", "technique": "imaging", "cell line": "THP-1", "notes": "intracellular, amastigote", "measurement": "IC50", "result": "0.79 µM"}
{"SMILES": "C[C@@H]1[C@H](O)[C@@H](C)/C=C/C=C/C=C/C=C/C=C/C=C/C=C/[C@H](O[C@@H]2O[C@H](C)[C@@H](O)[C@H](N)[C@@H]2O)C[C@@H]2O[C@](O)(C[C@@H](O)C[C@@H](O)[C@H](O)CC[C@@H](O)C[C@@H](O)CC(=O)O[C@H]1C)C[C@H](O)[C@H]2C(=O)O", "technique": "MTT", "time": "48 h", "notes": "promastigote", "measurement": "IC90", "result": "5.4 µM"}
{"SMILES": "C[C@@H]1[C@H](O)[C@@H](C)/C=C/C=C/C=C/C=C/C=C/C=C/C=C/[C@H](O[C@@H]2O[C@H](C)[C@@H](O)[C@H](N)[C@@H]2O)C[C@@H]2O[C@](O)(C[C@@H](O)C[C@@H](O)[C@H](O)CC[C@@H](O)C[C@@H](O)CC(=O)O[C@H]1C)C[C@H](O)[C@H]2C(=O)O", "technique": "resazurin", "time": "72 h", "notes": "promastigote", "measurement": "IC90", "result": "1.8 µg/mL"}
{"SMILES": "COc1ccccc1-c1n[nH]c2nc(N[C@H]3CC[C@H](NS(=O)(=O)CCCOCCOCCNC(=O)OC(C)(C)C)CC3)ncc12", "notes": "amastigote", "measurement": "EC50", "result": "1.36 µM"}
{"SMILES": "COc1cc(NC(C)CCCNC(=S)NCCCC(C)Nc2cc(OC)cc3cccnc23)c2ncccc2c1.Cl.Cl (stereo not drawn)", "technique": "resazurin", "notes": "promastigote", "measurement": "IC50", "result": "4 to 9 µg/mL"}
{"SMILES": "COc1ccccc1-c1n[nH]c2nc(NC3CCN(C(=O)Cc4ccc(OCCOCCN)cc4)CC3)ncc12", "notes": "amastigote", "measurement": "EC50", "result": "1.99 µM"}
{"SMILES": "CCCCCCCCCCCCCCCCOP(=O)([O-])OCC[N+](C)(C)C", "technique": "resazurin", "concentration": "25 µM", "time": "72 h", "notes": "promastigote", "measurement": "inhibition", "result": "100%"}
{"SMILES": "COc1cc(NC(C)CCCNC(=S)NCCCC(C)Nc2cc(OC)cc3ccc(C(C)(C)C)nc23)c2nc(C(C)(C)C)ccc2c1.Cl.Cl (stereo not drawn)", "technique": "resazurin", "notes": "promastigote", "measurement": "IC90", "result": "20 to 31 µg/mL"}
{"SMILES": "COc1ccccc1-c1n[nH]c2nc(N[C@H]3CC[C@H](NS(=O)(=O)CCCOCCOCCN)CC3)ncc12", "cell line": "THP-1", "notes": "intracellular, amastigote", "measurement": "EC50", "result": "24.7 µM"}
{"SMILES": "c1ccc(CNc2nc(-c3ccccn3)nc3ccccc23)cc1", "technique": "imaging", "cell line": "THP-1", "notes": "intracellular, amastigote", "measurement": "IC50", "result": "1.1 µM"}
